# Sampled rows, rich in hits. Any-hit rate of the full collection: about 29%.
# CYP2C9 inhib – human CYP2C9 inhibition. P11712. CYP2C9 Supersomes, luciferin-H conversion, luminescence. inhibition, % at 5 µM. 20% of 96,000 active;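 active means blocking of liver enzyme CYP2C9 beyond about 50% at 5 µM, limit read from the data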
# Target sequence (P11712 whole entry, looked up): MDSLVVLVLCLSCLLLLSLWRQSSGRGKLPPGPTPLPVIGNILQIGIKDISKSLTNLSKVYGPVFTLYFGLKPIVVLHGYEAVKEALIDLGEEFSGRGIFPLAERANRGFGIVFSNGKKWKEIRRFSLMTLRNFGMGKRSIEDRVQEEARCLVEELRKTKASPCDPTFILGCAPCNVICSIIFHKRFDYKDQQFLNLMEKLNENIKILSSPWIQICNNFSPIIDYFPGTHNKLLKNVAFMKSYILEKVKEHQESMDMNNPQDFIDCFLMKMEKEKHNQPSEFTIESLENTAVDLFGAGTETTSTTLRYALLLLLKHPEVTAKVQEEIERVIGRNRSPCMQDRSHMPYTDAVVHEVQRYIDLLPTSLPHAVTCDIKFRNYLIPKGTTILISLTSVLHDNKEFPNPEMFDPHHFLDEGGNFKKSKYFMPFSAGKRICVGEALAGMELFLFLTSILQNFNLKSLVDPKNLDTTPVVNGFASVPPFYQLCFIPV
# CYP2C19 inhib – blocks human cytochrome P450 2C19. P33261. CYP2C19 Supersomes, luciferin-H EGE luminescence, 30 min. inhibition, % at 5 µM. 21% of 96,000 active. AID 778;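 active means CYP2C19 inhibition above a set limit at 5 µM in the primary screen, cut at about 50% in these data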;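 further: plate controls were negative control wells for no effect and 2.5 mM tranylcypromine positive control for full effect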
# tolC growth inh – E. coli tolC mutant growth inhibition; growth inhibition, % at 10 µM (by protocol); 2.2% of 65,000 active; E. coli BW25113 tolC mutant growth, OD615;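 active means growth inhibition at or above a cutoff equal to the mean over every tested compound plus 3 SD, cut at about 60% in these data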;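 further: growth measured after 20 h incubation at 37 °C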
#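 System: E. coli ΔtolC::kan strain BW25113; Buffer or medium: LB broth supplemented with 50 µg/mL kanamycin; Compound: 10 µM final, single dose; Incubation: bacterial growth with compound for 20 h at 37 °C; Signal: A615 absorbance measurement; Evaluation: growth inhibition in percent.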
# CYP2C19 activ – increases human CYP2C19 enzyme activity; activation factor at 5 µM; 96,000 tested, under 10 active; recombinant CYP2C19, luciferin-H EGE luminescence; active compounds read high; 0 = fully inhibited enzyme, 1 = untreated enzyme; P33261;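 active means activation factor of at least 2 at 5 µM in the primary screen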;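 further: 0 = wells with 2.5 mM tranylcypromine and 1 = vehicle-only wells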
# E coli WT exp – E. coli BW25113 growth inhibition, expanded screen; growth inhibition, % at 100 µM; OD600 absorbance; 0.15% of 98,000 active;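 active means growth inhibition above about 50% at one test dose, limit read from the data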;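 further: growth measured after 20 h incubation at 37 °C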
# CYP2C9 activ – increases human cytochrome P450 2C9 activity | AID 1024 | 1.4% of 96,000 active | activation factor at 5 µM | recombinant CYP2C9, luciferin-H conversion, luminescence; active compounds read high; factor 1 = untreated enzyme, 0 = blocked | P11712;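 active means activation factor of 2 or more for CYP2C9 at a 5 µM dose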;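 further: 0 = sulfaphenazole-blocked wells and 1 = vehicle-only wells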
# Starred values were filed as active, the others as inactive; . = no result given.
SMILES,CYP2C9 inhib,CYP2C19 inhib,tolC growth inh,CYP2C19 activ,E coli WT exp,CYP2C9 activ
Cc1ccc(NC(=S)N/N=C/c2ccc(Cl)c([N+](=O)[O-])c2)cc1,56*,22,.,0.8,0,0.4
O=C(O)CCC(=O)Nc1ccc(Cc2ccc(NC(=O)CCC(=O)O)cc2)cc1,4,5,.,1,-6,1
COc1ccc(/C=N/NC(=O)c2ccccc2O)cc1Cn1cc(Cl)cn1,51*,11,.,0.9,1,0.5
CCCCCOC(=O)CSc1n[nH]c(=O)[nH]c1=O,1,15,.,0.8,-30,1
O=C1c2ccccc2C(O)N1Cc1ccc2c(c1)OCO2 (stereo unspecified),3,83*,8,0.2,10,1
O=C(c1cnc(N2CCN(c3ncccn3)CC2)c2ccccc12)N1CCN(c2ccccn2)CC1,80*,68*,3,0.3,-22,0.2
Clc1ccccc1-c1nc2ccccc2c2nncn12,16,62*,.,0.4,-16,0.8
Nc1cc(CN2C(=O)c3ccccc3C2=O)cc(Cl)c1O,-254,14,11,0.9,9,3.5*
O=S(=O)(Cc1ccccc1)N1CCN(Cc2ccccc2)CC1,-70,53*,-3,0.5,6,1.7
COc1cc2nc(SCC(=O)NC3CC3)n(CCC3=CCCCC3)c(=O)c2cc1OC,.,.,-3,.,.,.
Nc1cccc2c1C(=O)N(C(=O)c1cccc(S(=O)(=O)N3CCCCCC3)c1)C2=O,4,0,.,1,0,1
CCc1ccc2c(c1)C1(SC(NC(C)=O)=NN1C(C)=O)C(=O)N2C(C)C (stereo unspecified),-10,-4,.,1,-2,1.1
COC(=O)CSc1ncnc2c1cnn2Cc1ccccc1,32,68*,1,0.3,3,0.7
Cc1cccc(C(=O)OCC(=O)Nc2ccc(N3CCCCC3)cc2)c1O,-1,4,2,1,-9,1
COc1cc(C(=O)NCCC(=O)NCc2ccc3c(c2)OCO3)cc(OC)c1OC,4,-16,-20,1.2,6,1
CC(C)(C)c1ccc(S(=O)(=O)NCC(=O)N2CCN(C(=O)c3ccco3)CC2)cc1,43,29,7,0.7,7,0.6
O=C(CCc1nc2ccccc2c(=O)[nH]1)NC1CCN(Cc2ccccc2)CC1,23,10,-15,0.9,-3,0.8
O=S(=O)(NCC(c1cccnc1)N1CCOCC1)c1cccs1 (stereo unspecified),.,.,-12,.,.,.
Cc1nc(SCC(=O)NCC2CCCO2)c2oc3ccccc3c2n1 (stereo unspecified),18,52*,-3,0.5,-6,0.8
O=C(c1cccs1)N1CCN(S(=O)(=O)N2CCOCC2)CC1,-9,58*,-21,0.4,3,1.1
Cc1cc(C)c(C#N)c(SCC(=O)CC(=O)OC(C)C)n1,53*,91*,-22,0.1,-3,0.5
CC(=O)Nc1cccc(NC(=O)c2sc3ncn(CC(=O)N4CCCCC4)c(=O)c3c2C)c1,80*,79*,-4,0.2,1,0.2
C/C(CC(O)c1ccc2ccccc2n1)=N/O (stereo unspecified),8,1,-5,1,9,0.9
COC(=O)CSc1nnc(-c2cccs2)n1-c1ccc(Cl)cc1,44,81*,5,0.2,-5,0.6
CCCCC(=O)NCCc1ccc(OC)cc1,26,57*,.,0.4,0,0.7
SMILES,CYP2C9 inhib,CYP2C19 inhib,tolC growth inh,CYP2C19 activ,E coli WT exp,CYP2C9 activ
Cc1ccc(-c2nnc(N(C)C(=O)c3ccccn3)s2)cn1,6,2,-21,1,4,0.9
Cc1ccc2[nH]c3c(NCCN4CCOCC4)ncnc3c2c1,4,9,12,0.9,12,1
CCN1CCN(c2ncc3c(n2)CC(c2ccc(OC)c(OC)c2)CC3=O)CC1 (stereo unspecified),31,-1,-13,1,-2,0.7
NC(=O)CSc1nnc(-c2cc(-c3cccs3)nc3ccccc23)o1,33,1,.,1,-13,0.7
Cn1cccc1C(=O)C(=O)Nc1ccccc1,-26,49,.,0.5,6,1.3
CCOc1ccc(S(=O)(=O)N(CC(=O)N/N=C/c2cccs2)c2ccc(C)cc2)cc1,7,53*,.,0.5,-6,0.9
Cc1nnc(SCC(=O)NC(=O)NCc2ccco2)n1Cc1ccccc1,67*,16,.,0.8,1,0.3

# Screening results (PubChem)
